Laboratory results: ChEMBL document CHEMBL1914457, “Syntheses of phenylpyrazolodiazepin-7-ones as conformationally rigid analogs of aminopyrazole amide scaffold and their antiproliferative effects on cancer cells” (Bioorg Med Chem, 2011)
Blank lines part the entries; values can stand above or below the compound they belong to.

Assays:
U-937 = test: Growth inhibition of human U937 cells after 24 hrs by thiazolyl blue tetrazolium bromide staining-based MTT assay; type: functional; conditions: U-937, 24 h
How it was run: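 U937 cells kept in RPMI 1640 with 10% FBS, 1% penicillin/streptomycin and 25 mM HEPES at 37 °C, 5% CO2. Seeded at 5 × 10^3 cells/well and incubated 24 h before treatment. Compounds given as a threefold serial dilution over 12 points. Viability read by MTT reduction with thiazolyl blue tetrazolium bromide as absorbance at 570 nm.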

[1] = Growth inhibition of human A375P cells after 24 hrs by MTT assay; type: functional
How it was run: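 A375P cells grown in DMEM with 10% FBS and 1% penicillin/streptomycin at 37 °C, 5% CO2. Cells lifted with 0.05% trypsin-0.02% EDTA, seeded at 5 × 10^3 cells/well and held 24 h before treatment. Compounds given as a threefold serial dilution over 12 points. Viability read by MTT reduction (CellTiter 96) as absorbance at 590 nm; IC50 fitted from the curve.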

[2] = molecular target: T1, Serine/threonine-protein kinase mTOR (Homo sapiens, UniProt P42345); test: Inhibition of MTOR
[3] = molecular target: T2, RAF proto-oncogene serine/threonine-protein kinase (Homo sapiens, UniProt P04049); test: Inhibition of human CRAF using [gamma-33P]ATP after 40 mins by scintillation counting
T2 sequence (P04049 whole entry): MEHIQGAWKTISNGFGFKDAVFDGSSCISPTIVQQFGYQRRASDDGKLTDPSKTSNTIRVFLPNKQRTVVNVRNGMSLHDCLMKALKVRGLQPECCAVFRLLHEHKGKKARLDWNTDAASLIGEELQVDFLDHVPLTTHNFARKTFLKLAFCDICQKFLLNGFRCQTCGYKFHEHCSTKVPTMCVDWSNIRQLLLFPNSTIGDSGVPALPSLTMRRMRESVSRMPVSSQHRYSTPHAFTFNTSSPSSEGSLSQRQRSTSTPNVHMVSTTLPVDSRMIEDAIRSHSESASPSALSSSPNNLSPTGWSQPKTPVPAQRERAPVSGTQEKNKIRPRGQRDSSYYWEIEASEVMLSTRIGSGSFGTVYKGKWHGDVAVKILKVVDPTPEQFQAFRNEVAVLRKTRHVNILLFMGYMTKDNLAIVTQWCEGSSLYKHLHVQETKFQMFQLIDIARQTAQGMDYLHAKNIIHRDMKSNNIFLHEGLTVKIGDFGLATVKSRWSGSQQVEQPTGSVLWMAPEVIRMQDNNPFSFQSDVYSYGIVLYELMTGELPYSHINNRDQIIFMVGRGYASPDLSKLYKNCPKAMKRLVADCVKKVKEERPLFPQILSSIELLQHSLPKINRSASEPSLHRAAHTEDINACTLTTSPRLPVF
How it was run: (§1)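 Human c-Raf (5–10 mU) was run in 25 mM Tris pH 7.5 with 0.02 mM EGTA, 10 mM Mg acetate and 0.66 mg/mL myelin basic protein as substrate. The reaction was started with Mg–[γ-33P]ATP (about 500 cpm/pmol; ATP concentration not stated) and run 40 min at room temperature. It was stopped with 3% phosphoric acid, spotted on P30 filtermat, washed in 75 mM phosphoric acid and methanol, and scintillation counted.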

[4] = molecular target: Serine/threonine-protein kinase B-raf (Homo sapiens, UniProt P15056, V600E); test: Inhibition of BRAF V600E mutant
Chain of Serine/threonine-protein kinase B-raf (P15056 2-766 V600E limits assumed): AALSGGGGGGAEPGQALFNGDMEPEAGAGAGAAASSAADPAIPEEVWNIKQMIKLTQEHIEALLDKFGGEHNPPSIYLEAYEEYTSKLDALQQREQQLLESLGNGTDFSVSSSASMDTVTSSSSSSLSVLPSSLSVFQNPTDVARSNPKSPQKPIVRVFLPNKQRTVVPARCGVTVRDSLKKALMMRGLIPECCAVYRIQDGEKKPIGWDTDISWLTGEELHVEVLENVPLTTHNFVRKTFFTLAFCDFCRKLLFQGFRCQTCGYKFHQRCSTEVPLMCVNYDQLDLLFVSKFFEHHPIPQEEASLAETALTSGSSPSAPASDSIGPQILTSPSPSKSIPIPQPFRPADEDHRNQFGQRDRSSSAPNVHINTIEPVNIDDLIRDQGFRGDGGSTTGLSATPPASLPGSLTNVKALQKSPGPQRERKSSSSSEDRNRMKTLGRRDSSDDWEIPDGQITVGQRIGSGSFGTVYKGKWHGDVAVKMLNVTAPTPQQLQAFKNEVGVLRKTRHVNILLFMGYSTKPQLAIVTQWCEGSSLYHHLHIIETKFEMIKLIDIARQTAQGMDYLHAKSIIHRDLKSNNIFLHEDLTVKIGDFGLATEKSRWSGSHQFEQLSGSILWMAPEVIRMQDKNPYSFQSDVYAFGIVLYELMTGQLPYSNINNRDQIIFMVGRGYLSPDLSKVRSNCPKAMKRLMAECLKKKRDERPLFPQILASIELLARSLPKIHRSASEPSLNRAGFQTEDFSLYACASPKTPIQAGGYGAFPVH

[5] = molecular target: T3, Phosphatidylinositol 4,5-bisphosphate 3-kinase catalytic subunit alpha isoform (Homo sapiens, UniProt P42336); test: Inhibition of PI3Kalpha
T3 sequence (P42336 whole entry, canonical isoform): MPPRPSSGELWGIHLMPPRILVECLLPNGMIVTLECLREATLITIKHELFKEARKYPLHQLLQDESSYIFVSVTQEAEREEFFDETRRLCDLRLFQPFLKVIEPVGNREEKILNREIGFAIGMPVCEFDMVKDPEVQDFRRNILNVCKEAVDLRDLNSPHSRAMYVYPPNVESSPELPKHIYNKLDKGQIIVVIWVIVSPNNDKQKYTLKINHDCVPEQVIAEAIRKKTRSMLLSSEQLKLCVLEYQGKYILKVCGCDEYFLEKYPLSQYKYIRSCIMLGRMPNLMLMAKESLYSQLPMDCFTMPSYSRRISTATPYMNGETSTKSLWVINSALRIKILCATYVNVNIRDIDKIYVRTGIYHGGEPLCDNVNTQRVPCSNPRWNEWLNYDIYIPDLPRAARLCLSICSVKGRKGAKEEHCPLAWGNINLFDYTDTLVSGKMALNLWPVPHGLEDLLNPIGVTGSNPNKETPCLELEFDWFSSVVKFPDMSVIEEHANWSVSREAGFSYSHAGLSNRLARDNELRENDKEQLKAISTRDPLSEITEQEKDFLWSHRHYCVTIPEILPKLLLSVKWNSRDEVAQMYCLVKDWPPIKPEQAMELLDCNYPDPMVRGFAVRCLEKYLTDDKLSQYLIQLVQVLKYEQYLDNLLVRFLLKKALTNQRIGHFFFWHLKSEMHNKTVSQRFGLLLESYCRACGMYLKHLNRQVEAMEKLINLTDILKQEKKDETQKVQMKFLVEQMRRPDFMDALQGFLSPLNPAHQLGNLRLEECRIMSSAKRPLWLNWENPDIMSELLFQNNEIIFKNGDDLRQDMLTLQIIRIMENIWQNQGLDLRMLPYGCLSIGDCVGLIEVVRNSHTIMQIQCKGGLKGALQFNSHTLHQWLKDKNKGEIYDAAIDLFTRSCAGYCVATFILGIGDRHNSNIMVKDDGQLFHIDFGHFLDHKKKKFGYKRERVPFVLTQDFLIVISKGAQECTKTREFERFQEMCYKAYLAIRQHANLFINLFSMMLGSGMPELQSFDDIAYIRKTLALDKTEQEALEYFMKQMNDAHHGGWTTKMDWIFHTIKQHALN

[6] = molecular target: Tyrosine-protein kinase ABL1 (Homo sapiens) (UniProt P00519); test: Inhibition of Abl1 at 10 uM
[7] = molecular target: RAC-alpha serine/threonine-protein kinase (Homo sapiens) (UniProt P31749); test: Inhibition of AKT1 at 10 uM
[8] = molecular target: ALK tyrosine kinase receptor (Homo sapiens) (UniProt Q9UM73); test: Inhibition of Alk at 10 uM
[9] = molecular target: Aurora kinase A (Homo sapiens) (UniProt O14965); test: Inhibition of Aurora-A at 10 uM
[10] = test system: Serine/threonine-protein kinase B-raf (Homo sapiens), P15056 [V600E]; test: Inhibition of BRAF V599E mutant at 10 uM
[11] = molecular target: Cyclin-dependent kinase 1/cyclin B1 (Homo sapiens) (UniProt P06493+P14635); test: Inhibition of CDK1/Cyclin B at 10 uM; type: protein-complex assay
[12] = molecular target: Cyclin-dependent kinase 2/cyclin E1 (Homo sapiens) (UniProt P24864+P24941); test: Inhibition of CDK2/Cyclin E at 10 uM; type: protein-complex assay
[13] = molecular target: Mast/stem cell growth factor receptor Kit (Homo sapiens) (UniProt P10721); test: Inhibition of cKIT at 10 uM
[14] = molecular target: Hepatocyte growth factor receptor (Homo sapiens) (UniProt P08581); test: Inhibition of cMet at 10 uM
[15] = molecular target: Proto-oncogene tyrosine-protein kinase Src (Homo sapiens) (UniProt P12931); test: Inhibition cSRC at 10 uM
[16] = molecular target: Epidermal growth factor receptor (Homo sapiens) (UniProt P00533); test: Inhibition EGFR at 10 uM
Chain of Epidermal growth factor receptor (Homo sapiens) (P00533 whole entry): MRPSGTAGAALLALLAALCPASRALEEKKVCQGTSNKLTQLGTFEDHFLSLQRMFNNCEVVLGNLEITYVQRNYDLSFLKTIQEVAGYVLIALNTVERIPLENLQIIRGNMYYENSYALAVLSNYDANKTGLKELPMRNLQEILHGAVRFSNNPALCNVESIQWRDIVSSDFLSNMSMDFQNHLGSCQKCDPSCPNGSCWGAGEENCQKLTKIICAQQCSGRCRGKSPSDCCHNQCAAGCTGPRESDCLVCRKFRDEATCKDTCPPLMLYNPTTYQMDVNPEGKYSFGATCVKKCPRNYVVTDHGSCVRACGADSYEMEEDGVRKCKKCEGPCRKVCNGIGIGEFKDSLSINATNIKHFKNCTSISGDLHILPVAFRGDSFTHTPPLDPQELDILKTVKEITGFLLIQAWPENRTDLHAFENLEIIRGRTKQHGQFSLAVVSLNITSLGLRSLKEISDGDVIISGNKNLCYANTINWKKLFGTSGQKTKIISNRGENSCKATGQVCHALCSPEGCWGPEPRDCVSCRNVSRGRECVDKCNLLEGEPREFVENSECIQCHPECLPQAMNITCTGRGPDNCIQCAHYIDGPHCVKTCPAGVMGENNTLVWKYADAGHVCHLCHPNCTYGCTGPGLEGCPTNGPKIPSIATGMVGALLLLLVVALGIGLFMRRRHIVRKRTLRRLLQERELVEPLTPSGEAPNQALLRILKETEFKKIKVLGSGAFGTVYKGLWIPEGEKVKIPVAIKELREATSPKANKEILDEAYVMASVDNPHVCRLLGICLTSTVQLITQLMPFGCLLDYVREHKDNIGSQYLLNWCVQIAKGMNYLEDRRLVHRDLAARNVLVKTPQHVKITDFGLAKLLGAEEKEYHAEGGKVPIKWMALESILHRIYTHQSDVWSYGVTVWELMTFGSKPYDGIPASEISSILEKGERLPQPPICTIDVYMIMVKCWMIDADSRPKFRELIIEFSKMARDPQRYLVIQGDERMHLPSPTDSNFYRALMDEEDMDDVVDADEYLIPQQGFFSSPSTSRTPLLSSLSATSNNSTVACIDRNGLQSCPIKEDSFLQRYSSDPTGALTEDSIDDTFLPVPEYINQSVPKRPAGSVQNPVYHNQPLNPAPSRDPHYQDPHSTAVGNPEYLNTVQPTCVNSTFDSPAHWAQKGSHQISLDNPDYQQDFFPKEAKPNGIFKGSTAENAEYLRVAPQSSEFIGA

[17] = molecular target: Mitogen-activated protein kinase 1 (Homo sapiens) (UniProt P28482); test: Inhibition of ERK2 at 10 uM
[18] = molecular target: Focal adhesion kinase 1 (Homo sapiens) (UniProt Q05397); test: Inhibition of FAK at 10 uM
Chain of Focal adhesion kinase 1 (Homo sapiens) (Q05397 2-1052 limits assumed): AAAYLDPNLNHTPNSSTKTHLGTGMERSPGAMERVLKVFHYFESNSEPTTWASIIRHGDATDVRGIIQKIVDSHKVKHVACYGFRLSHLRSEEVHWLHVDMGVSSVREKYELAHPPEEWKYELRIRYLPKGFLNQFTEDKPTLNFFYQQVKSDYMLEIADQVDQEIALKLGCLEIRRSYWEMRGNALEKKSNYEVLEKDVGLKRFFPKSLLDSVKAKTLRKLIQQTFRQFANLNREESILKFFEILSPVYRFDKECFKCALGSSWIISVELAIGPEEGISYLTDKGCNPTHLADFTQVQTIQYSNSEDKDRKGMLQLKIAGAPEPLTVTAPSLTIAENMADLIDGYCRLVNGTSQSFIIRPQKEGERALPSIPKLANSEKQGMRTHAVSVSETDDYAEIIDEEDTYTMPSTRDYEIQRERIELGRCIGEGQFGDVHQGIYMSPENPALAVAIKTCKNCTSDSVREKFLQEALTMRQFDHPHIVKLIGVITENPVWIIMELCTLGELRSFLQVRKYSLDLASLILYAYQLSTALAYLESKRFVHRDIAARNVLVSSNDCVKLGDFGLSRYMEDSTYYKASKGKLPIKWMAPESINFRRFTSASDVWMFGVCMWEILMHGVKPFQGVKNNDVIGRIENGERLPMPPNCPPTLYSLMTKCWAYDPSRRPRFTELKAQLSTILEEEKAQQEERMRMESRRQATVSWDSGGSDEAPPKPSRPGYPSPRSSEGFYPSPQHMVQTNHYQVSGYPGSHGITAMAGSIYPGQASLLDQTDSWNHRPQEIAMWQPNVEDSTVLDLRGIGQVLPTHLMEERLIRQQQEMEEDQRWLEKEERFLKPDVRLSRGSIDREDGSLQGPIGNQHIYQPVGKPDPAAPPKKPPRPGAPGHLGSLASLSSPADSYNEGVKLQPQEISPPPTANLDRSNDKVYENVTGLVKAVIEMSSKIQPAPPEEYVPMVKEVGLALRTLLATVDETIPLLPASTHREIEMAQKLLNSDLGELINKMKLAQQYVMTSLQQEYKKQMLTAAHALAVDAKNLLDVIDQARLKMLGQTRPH

[19] = molecular target: Fibroblast growth factor receptor 2 (Homo sapiens) (UniProt P21802); test: Inhibition of FGFR2 at 10 uM
[20] = molecular target: Fibroblast growth factor receptor 3 (Homo sapiens) (UniProt P22607); test: Inhibition of FGFR3 at 10 uM
[21] = molecular target: Receptor-type tyrosine-protein kinase FLT3 (Homo sapiens) (UniProt P36888); test: Inhibition of FLT3 at 10 uM
[22] = molecular target: Macrophage colony-stimulating factor 1 receptor (Homo sapiens) (UniProt P07333); test: Inhibition of FMS at 10 uM
[23] = molecular target: Glycogen synthase kinase-3 beta (Homo sapiens) (UniProt P49841); test: Inhibition of GSK3-beta at 10 uM
[24] = molecular target: Insulin-like growth factor 1 receptor (Homo sapiens) (UniProt P08069); test: Inhibition of IGF1R at 10 uM
[25] = molecular target: Tyrosine-protein kinase JAK3 (Homo sapiens) (UniProt P52333); test: Inhibition of JAK3 at 10 uM
[26] = molecular target: Mitogen-activated protein kinase 8 (Homo sapiens) (UniProt P45983); test: Inhibition of JNK1 at 10 uM
[27] = molecular target: Mitogen-activated protein kinase 10 (Homo sapiens) (UniProt P53779); test: Inhibition of JNK3 at 10 uM
[28] = molecular target: Vascular endothelial growth factor receptor 2 (Homo sapiens) (UniProt P35968); test: Inhibition of KDR at 10 uM
[29] = molecular target: Tyrosine-protein kinase Lck (Homo sapiens) (UniProt P06239); test: Inhibition of LCK at 10 uM
[30] = molecular target: Tyrosine-protein kinase Lyn (Homo sapiens) (UniProt P07948); test: Inhibition of LYN at 10 uM
[31] = molecular target: Dual specificity mitogen-activated protein kinase kinase 1 (Homo sapiens) (UniProt Q02750); test: Inhibition of MEK1 at 10 uM
[32] = molecular target: T1, Serine/threonine-protein kinase mTOR; test: Inhibition of MTOR at 10 uM
[33] = molecular target: Mitogen-activated protein kinase 14 (Homo sapiens) (UniProt Q16539); test: Inhibition of p38alpha at 10 uM
Chain of Mitogen-activated protein kinase 14 (Homo sapiens) (Q16539 whole entry, canonical isoform): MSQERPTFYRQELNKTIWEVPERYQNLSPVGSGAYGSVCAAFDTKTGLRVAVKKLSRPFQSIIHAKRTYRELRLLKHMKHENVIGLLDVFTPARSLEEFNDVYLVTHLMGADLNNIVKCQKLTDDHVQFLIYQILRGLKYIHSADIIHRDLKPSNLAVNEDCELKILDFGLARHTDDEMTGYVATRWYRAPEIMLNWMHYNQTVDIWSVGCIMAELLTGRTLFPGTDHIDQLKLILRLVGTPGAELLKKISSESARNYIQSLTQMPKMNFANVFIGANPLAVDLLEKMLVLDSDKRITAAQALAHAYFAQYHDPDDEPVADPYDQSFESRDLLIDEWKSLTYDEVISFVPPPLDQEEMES

[34] = molecular target: T3, Phosphatidylinositol 4,5-bisphosphate 3-kinase catalytic subunit alpha isoform; test: Inhibition of PI3Kalpha at 10 uM
[35] = molecular target: Serine/threonine-protein kinase PLK1 (Homo sapiens) (UniProt P53350); test: Inhibition of PLK1 at 10 uM
[36] = molecular target: T2, RAF proto-oncogene serine/threonine-protein kinase; test: Inhibition of human CRAF using [gamma-33P]ATP at 10 uM after 40 mins by scintillation counting; how it was run: as §1
[37] = molecular target: Macrophage-stimulating protein receptor (Homo sapiens) (UniProt Q04912); test: Inhibition of RON at 10 uM
[38] = molecular target: Proto-oncogene tyrosine-protein kinase ROS (Homo sapiens) (UniProt P08922); test: Inhibition of ROS at 10 uM
[39] = molecular target: Tyrosine-protein kinase SYK (Homo sapiens) (UniProt P43405); test: Inhibition of SYK at 10 uM
[40] = molecular target: BDNF/NT-3 growth factors receptor (Homo sapiens) (UniProt Q16620); test: Inhibition of TRKB at 10 uM

SMILES: COc1ccc(Cn2ncc3c2NC(=O)CC(c2cccc(NC(=O)Nc4cccc(Cl)c4)c2)=N3)cc1
GI50 (U-937): 630 nM | GI50 [1]: 910 nM

IC50 [2]: 6800 nM
SMILES: O=c1cc(N2CCOCC2)oc2c(-c3ccccc3)cccc12 [LY-294002]

SMILES: O=C1CC(c2ccc(NC(=O)Nc3cccc(Cl)c3)cc2)=Nc2cnn(Cc3ccccc3)c2N1
GI50 (U-937): 670 nM | GI50 [1]: 2070 nM

SMILES: O=C1CC(c2ccc(NC(=O)c3ccc(N4CCOCC4)c(C(F)(F)F)c3)cc2)=Nc2cnn(Cc3ccccc3)c2N1
GI50 (U-937): 210 nM | GI50 [1]: 16400 nM

SMILES: O=C1CC(c2cccc(NC(=O)Nc3ccc(Cl)c(Cl)c3)c2)=Nc2cn[nH]c2N1
GI50 (U-937): > 30000 nM | GI50 [1]: > 30000 nM

SMILES: CNC(=O)c1cc(Oc2ccc(NC(=O)Nc3ccc(Cl)c(C(F)(F)F)c3)cc2)ccn1 [SORAFENIB]
GI50 (U-937): 2850 nM | GI50 [1]: 5580 nM

SMILES: O=C1CC(c2ccc(NC(=O)Nc3ccc(Cl)c(C(F)(F)F)c3)cc2)=Nc2cn[nH]c2N1
GI50 (U-937): > 30000 nM | GI50 [1]: > 30000 nM

SMILES: O=C1CC(c2cccc(NC(=O)c3ccc(N4CCOCC4)c(C(F)(F)F)c3)c2)=Nc2cnn(Cc3ccccc3)c2N1
GI50 (U-937): 1750 nM | GI50 [1]: 2910 nM

SMILES: O=C1CC(c2cccc(NC(=O)c3cc(N4CCOCC4)cc(C(F)(F)F)c3)c2)=Nc2cnn(Cc3ccccc3)c2N1
GI50 (U-937): > 30000 nM | GI50 [1]: > 30000 nM

SMILES: COc1ccc(Cn2ncc3c2NC(=O)CC(c2ccc(NC(=O)Nc4ccc(Cl)c(C(F)(F)F)c4)cc2)=N3)cc1
GI50 (U-937): 7290 nM | GI50 [1]: 3930 nM

SMILES: O=C1CC(c2cccc(NC(=O)Nc3ccc(Cl)c(C(F)(F)F)c3)c2)=Nc2cnn(Cc3ccccc3)c2N1
IC50 [3]: 668 nM | IC50 [4]: Not Active | GI50 (U-937): 7310 nM | GI50 [1]: 4450 nM

SMILES: O=C1CC(c2cccc(NC(=O)Nc3ccc(Cl)cc3)c2)=Nc2cn[nH]c2N1
GI50 (U-937): > 30000 nM | GI50 [1]: > 30000 nM

SMILES: COc1ccc(Cn2ncc3c2NC(=O)CC(c2cccc(NC(=O)Nc4cc(N5CCOCC5)cc(C(F)(F)F)c4)c2)=N3)cc1
GI50 (U-937): > 30000 nM | GI50 [1]: 3320 nM

SMILES: COc1ccc(Cn2ncc3c2NC(=O)CC(c2cccc(NC(=O)Nc4cc(Cl)cc(Cl)c4)c2)=N3)cc1
GI50 (U-937): 6480 nM | GI50 [1]: 780 nM

SMILES: O=C1CC(c2cccc(NC(=O)c3ccc(Cl)c(C(F)(F)F)c3)c2)=Nc2cnn(Cc3ccccc3)c2N1
IC50 [5]: 2150 nM | IC50 [3]: 961 nM | IC50 ([4]; read-out: IC50): 655 nM | GI50 (U-937): 60 nM | GI50 [1]: 430 nM | inhibition [6]: 0% | inhibition [7]: 0% | inhibition [8]: 0% | inhibition [9]: 6.5% | inhibition [10]: 85.6% | inhibition [11]: 7% | inhibition [12]: 0.9% | inhibition [13]: 3.6% | inhibition [14]: 1.3% | inhibition [15]: 4.3% | inhibition [16]: 1.6% | inhibition [17]: 0% | inhibition [18]: 0% | inhibition [19]: 0% | inhibition [20]: 0% | inhibition [21]: 19.3% | inhibition [22]: 0.5% | inhibition [23]: 17.8% | inhibition [24]: 1.9% | inhibition [25]: 0% | inhibition [26]: 0% | inhibition [27]: 0% | inhibition [28]: 0% | inhibition [29]: 5.6% | inhibition [30]: 4.6% | inhibition [31]: 0% | inhibition [32]: 0% | inhibition [33]: 0% | inhibition [34]: 75.2% | inhibition [35]: 0% | inhibition [36]: 92.9% | inhibition [37]: 4.4% | inhibition [38]: 0% | inhibition [39]: 0% | inhibition [40]: 0.2%

SMILES: O=C1CC(c2ccc(NC(=O)c3ccc(Cl)c(C(F)(F)F)c3)cc2)=Nc2cnn(Cc3ccccc3)c2N1
GI50 (U-937): 60 nM | GI50 [1]: 13100 nM

SMILES: Cc1cn(-c2cc(C(=O)Nc3ccc(C4=Nc5cnn(Cc6ccccc6)c5NC(=O)C4)cc3)cc(C(F)(F)F)c2)cn1
GI50 (U-937): > 30000 nM | GI50 [1]: > 30000 nM

SMILES: COc1ccc(Cn2ncc3c2NC(=O)CC(c2cccc(NC(=O)Nc4ccc(Cl)cc4)c2)=N3)cc1
GI50 (U-937): 580 nM | GI50 [1]: 640 nM

SMILES: O=C1CC(c2ccc(NC(=O)Nc3ccc(Cl)c(C(F)(F)F)c3)cc2)=Nc2cnn(Cc3ccccc3)c2N1
GI50 (U-937): 8680 nM | GI50 [1]: 1190 nM

SMILES: Cc1cn(-c2cc(NC(=O)Nc3ccc(C4=Nc5cnn(Cc6ccccc6)c5NC(=O)C4)cc3)cc(C(F)(F)F)c2)cn1
GI50 (U-937): > 30000 nM | GI50 [1]: > 30000 nM

SMILES: COc1ccc(Cn2ncc3c2NC(=O)CC(c2cccc(NC(=O)Nc4ccc(C(F)(F)F)cc4)c2)=N3)cc1
GI50 (U-937): 110 nM | GI50 [1]: 770 nM

SMILES: COc1ccc(Cn2ncc3c2NC(=O)CC(c2cccc(NC(=O)Nc4cccc(C(F)(F)F)c4)c2)=N3)cc1
GI50 (U-937): 280 nM | GI50 [1]: 250 nM

SMILES: Cc1cn(-c2cc(C(=O)Nc3cccc(C4=Nc5cnn(Cc6ccccc6)c5NC(=O)C4)c3)cc(C(F)(F)F)c2)cn1
GI50 (U-937): > 30000 nM | GI50 [1]: > 30000 nM

SMILES: COc1ccc(Cn2ncc3c2NC(=O)CC(c2cccc(NC(=O)Nc4ccc(Cl)c(Cl)c4)c2)=N3)cc1
GI50 (U-937): 14900 nM | GI50 [1]: 3860 nM
